Assay outcomes as filed in PubChem BioAssay.
Hits are enriched below; roughly 3.9% of the tested compounds scored in any of these assays.
STAT1 inh – inhibitors of IFN-gamma induced STAT1 signaling | inhibition, % at 5.5 µM | 200,000 compounds, 0.35% hits | NIH 3T3 STAT1-luciferase reporter, luminescence;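 active = inhibition above a set limit, the mean inhibition across all tested compounds plus 3 SD, cut at about 34% in these data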
APP 5'UTR act – activates APP 5'UTR luciferase reporter. SH-SY5Y APP 5'UTR luciferase reporter, luminescence; zero percent = DMSO vehicle wells. activation, % at 2 µM. 190,000 compounds, 1% hits. AID 1276;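 active = activation above a set limit, based on mean plus 3 SD of controls, cut at about 140% in these data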
STAT1 act – increases IFN-gamma driven STAT1 reporter signal; activation (% of control), % at 5.5 µM; AID 932; NIH 3T3 STAT1-luciferase reporter, luminescence; 100% = IFN-gamma alone, no compound; 200,000 compounds, 2.6% hits;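 active = activation above the screen-wide mean activation plus 3 SD, cut at about 130% in these data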
NF-kB neuron act – compounds increasing NF-kB expression in human neuronal cells. NF-kB reporter expression; hits give high values. fold change at 12.5 µM. 190,000 compounds, 1.6% hits. AID 1239; in the data active = fold change above about 3.3
STAT3 activator – STAT3 signaling activation | U3A cells, IL-6 STAT3-luciferase reporter, luminescence; 100% = signal with IL-6 EC80 alone | activation (% of control), % at 5.6 µM | 190,000 compounds, 0.91% hits;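 active = activation above the screen-wide mean of compound activation plus 3 SD, cut at about 130% in these data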
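System – human U3A cells carrying STAT3-luciferase construct · Probe or stimulus – Interleukin-6, 33 ng/mL · Schedule – compound 1 h, then IL-6 6 h at 37 °C · Signal – luminescence from STAT3-driven luciferase reporter · Evaluation – percent of IL-6-only median luminescence · Benchmarks – IL-6-only high control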
Pf gamet viab – P. falciparum stage V gametocyte viability inhibition; 150,000 compounds, 0.065% hits; inhibition, % at 10.9 µM; P. falciparum stage V gametocytes, ATP luminescence, 24 h; AID 743093;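 active = inhibition above the mean plus 3 SD of compounds within the control limits, set per campaign, cut at about 38% in these data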
Each line names hits and unclear results; the compound was inactive in the other large screens.

O=C(Nc1ccc2c(c1)OCO2)c1c(F)c(F)c(F)c(F)c1F	none
CS(=O)(=O)NNC(=O)c1cc2cc3ccccc3nc2s1	none
CCOc1ccc2nc(NC(=O)CSC3=NCCS3)sc2c1	STAT1 act 129 (no result: Pf gamet viab)
FC(F)(F)c1cnc(-c2cnc(-c3ccccn3)nc2)c(Cl)c1	none
O=C(c1ccccc1)n1ccc(-c2cnc(-c3ccccc3)s2)n1	APP 5'UTR act 141, NF-kB neuron act 6
O=C(Nc1ccccc1)c1ccc2snnc2c1	none
CSc1ccc(Cl)c(C(=O)OCC(=O)N(C)CCC#N)c1	none (no result: Pf gamet viab)
Cc1ccc(-c2nnn3c2nc(NCCc2ccc(S(N)(=O)=O)cc2)c2ccccc23)cc1	none
COC(=O)c1ccc(N=NNc2ccc(C(=O)OC)cc2)cc1	STAT1 act 148, NF-kB neuron act 3.5
Cc1ccc[n+](-c2nc3ccccc3nc2C(=C=[N-])C#N)c1	none
CCOC(=O)c1c(NC(=O)CSc2c[nH]c3ccccc23)sc2c1CCC2	NF-kB neuron act 4 (no result: Pf gamet viab)
O=C(Cc1ccccc1)Nc1ccc(N2CCCC2)cc1	none
CC(C)(C)c1ccc(S(=O)(=O)NNC(=O)c2cc3ccccc3[nH]2)cc1	none (no result: STAT1 inh, APP 5'UTR act, STAT1 act, NF-kB neuron act, STAT3 activator)
O=C(NC(=S)Nc1ccc(N2CCCCC2)cc1)c1ccco1	STAT1 act 131.8 (no result: Pf gamet viab)
O=C(NCc1ccccn1)C1Nc2ccc(C(F)(F)F)cc2C2C=CCC12 (stereo not given)	none (no result: STAT1 inh, APP 5'UTR act, STAT1 act, NF-kB neuron act, STAT3 activator)
O=C1[C@H]2[C@@H](C(=O)N1c1cccc3ccccc13)C1(C(=O)c3ccccc3C1=O)N1CCC[C@@H]21	NF-kB neuron act 3.43
C/C(=N\Nc1ccc(C(F)(F)F)cn1)c1ccncc1	STAT1 act 134.3
COC(=O)c1ccc(N=NN2CCOCC2)cc1	none (no result: Pf gamet viab)
COc1ccc(O)c(/C=N/n2c(-c3ccco3)csc2=Nc2cccnc2)c1	Pf gamet viab 53
COc1cc(NC(=O)Nc2ccc(Cl)c(Cl)c2)c(C(=O)O)cc1OC	none (no result: STAT1 inh, APP 5'UTR act, STAT1 act, NF-kB neuron act, STAT3 activator)
Cc1cc(-c2ccc(C(=O)O)s2)cnc1N	STAT1 act 128.9
CC[C@H](C)[C@@H](C(=O)NCCCCCCCCCCC(=O)N1CCNCC1)n1cc(CCCCN=C(N)N)nn1	none (no result: STAT1 inh, APP 5'UTR act, STAT1 act, NF-kB neuron act, STAT3 activator)
CCn1c(NCc2c[nH]c3ccccc23)nc2ccccc21	none (no result: NF-kB neuron act, Pf gamet viab)
O=[N+]([O-])c1ccc(N/N=C/c2ccc[nH]2)cc1	NF-kB neuron act 25.8
COc1ccc(C(=O)C2=NN(C(C)=O)CC2c2ccco2)cc1 (stereo not given)	none (no result: Pf gamet viab)
CSc1nc(N)n2nc(-c3ccc(Cl)cc3)cc2n1	none (no result: STAT1 inh, APP 5'UTR act, STAT1 act, NF-kB neuron act, STAT3 activator)
N/C(=N\OC(=O)c1cc(Br)ccc1Cl)c1ccccn1	APP 5'UTR act 180, NF-kB neuron act 6 (no result: Pf gamet viab)
Cc1ccccc1OCCOc1cccc(/C=N/NC(=O)Cc2nnc(N)s2)c1	none
Cc1nc2c(sc3nc(N4CCOCC4)c4c(c32)CC(C)(C)OC4)c(-c2ccc(Cl)cc2)c1C(=O)O	none (no result: STAT1 inh, APP 5'UTR act, STAT1 act, NF-kB neuron act, STAT3 activator)
CC(=O)Oc1ccc2c(=O)c(-c3ccccc3)coc2c1	STAT1 act 130.7
NNC(=O)c1cc2cc3ccccc3nc2s1	STAT1 act 136.2
O=C(O)C(O)Cc1c[nH]c2ccccc12 (stereo not given)	none (no result: Pf gamet viab)
CCOC(=O)CSc1nc(-c2ccc3c(c2)OCO3)ccc1C#N	APP 5'UTR act 202
Cc1cc(C)c2c(N)c(C(=O)Nc3ncc(C)s3)sc2n1	STAT1 inh 87 (no result: Pf gamet viab)
CCOC(=O)c1cc(-c2ccc(F)cc2)n(CCC(=O)NC2CCN(Cc3ccccc3)CC2)c1C	NF-kB neuron act 3.68
O=C(/C=C/c1ccccc1)N1CCC(c2ccccc2)C1 (stereo not given)	APP 5'UTR act 140.7, STAT1 act 137.2, NF-kB neuron act 4.44
O=C(Nc1nccs1)c1ccc2c(=O)n3c(nc2c1)CCCCC3	STAT1 act 132 (no result: Pf gamet viab)
Cc1c(Cl)cccc1NC(=O)CN1CCN(CCN=CC2=C(O)CC(c3ccccc3)CC2=O)CC1 (stereo not given)	none
Cc1cc(N)n(-c2ccccc2C)n1	none
Cc1ccc(NNS(=O)(=O)c2ccc(C)cc2)cc1	STAT3 activator 135
CC(C)c1ccc(S(=O)(=O)/N=C2/C=C(Sc3ncn[nH]3)C(=O)c3ccccc32)cc1	STAT3 activator 151.7 (no result: Pf gamet viab)
O=C(c1cc2cc(Br)ccc2s1)N1CCOCC1	none
CCC(=O)Oc1ccc(C(=O)Nc2ccc3c(c2)OCO3)cc1	APP 5'UTR act 142, STAT1 act 137
CCOc1ccc(NC(=S)N(CC)Cc2ccccc2)cc1	none (no result: Pf gamet viab)
Cc1nnc2c(NC3CCCC3)nc3ccccc3n12	none (no result: Pf gamet viab)
CCC(=O)Nc1cc2nn(-c3ccccc3)nc2cc1Cl	STAT1 act 143.6 (no result: Pf gamet viab)
O=C(CCCN1C(=O)/C(=C/c2cccc(Br)c2)SC1=S)Nc1cccnc1	NF-kB neuron act 3.4
Cc1cc(=O)oc2c(C)c3occc3cc12	none (no result: STAT1 inh, APP 5'UTR act, STAT1 act, NF-kB neuron act, STAT3 activator)
FC(F)(F)c1cnc(-c2cnc(-c3ccncc3)nc2)c(Cl)c1	STAT1 act 140
CCCC(=O)Nc1nn(C)c2nc3c(C)cccc3cc12	none
Cc1nc(Nc2nc3ccccc3o2)nc(C)c1C	APP 5'UTR act 143.0
Cc1ccc(-c2nnc(-c3cccs3)o2)cc1	APP 5'UTR act 140, NF-kB neuron act 5.5
Cc1cc(C)c2nc(-n3nc(C)cc3N)cc(C)c2c1	STAT1 act 143
O=C(Nc1ccc2c(c1)OCO2)Nc1ccccn1	STAT1 act 148
COc1ccc(/C=C2\SC(=O)N(CCNC(=O)Cn3cnnn3)C2=O)cc1	STAT1 act 137.5, NF-kB neuron act 3.71 (no result: Pf gamet viab)
Cc1ccnc(N2C(=O)c3ccccc3C2O)c1 (stereo not given)	APP 5'UTR act 153 (no result: Pf gamet viab)
O=C(Nc1cccc(F)c1)Nc1ccccn1	STAT1 act 148
COc1ccc(/C=C2\SC(=O)N(CCNC(=O)CCS(=O)(=O)c3ccc(C)cc3)C2=O)cc1	STAT1 act 130.6
CCOc1ccc(NC2OCC(O)C(O)C2O)c([N+](=O)[O-])c1 (stereo not given)	none
Cc1ccc2nc(-c3ccc(N4C(=N)SC5CS(=O)(=O)CC54)cc3)sc2c1 (stereo not given)	STAT1 act 130.0
O=C(NC1CCCCC1)c1cc([N+](=O)[O-])[nH]n1	none
COc1ccc(-n2cc(CNCCCn3ccnc3)c(-c3cccc(F)c3)n2)cc1	none
Nc1ccccc1Nc1cccc(C(F)(F)F)c1	STAT1 act 129
NC(=O)CC(NC(=O)Cc1ccc(Br)cc1)c1ccc(N2CCC(N3CCCCC3)CC2)c([N+](=O)[O-])c1 (stereo not given)	none (no result: STAT1 inh, APP 5'UTR act, STAT1 act, NF-kB neuron act, STAT3 activator)
COc1ccc(NC(=O)c2cc([N+](=O)[O-])ccc2O)cc1	STAT1 inh 93.8 (no result: NF-kB neuron act)
CCOc1ccc(NC(=S)NC(C)c2cccs2)cc1 (stereo not given)	none (no result: Pf gamet viab)
O=c1[nH]c(N/N=C/c2ccccc2)nc2ccccc12	APP 5'UTR act 140, STAT1 act 145
CC(=O)c1ccc(C(=O)N2CCc3c([nH]c4ccccc34)C2c2cccc(C)n2)s1 (stereo not given)	none (no result: STAT1 inh, APP 5'UTR act, STAT1 act, NF-kB neuron act, STAT3 activator)
